# Columns and labels:
# [1] = tested on: Pseudomonas aeruginosa; experiment: Antibacterial activity against Pseudomonas aeruginosa assessed as growth inhibition after 24 hrs by microplate reader analysis; type: functional, organism-based
# In short: (§1)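 IC50 for growth and biofilm formation found by serial dilution to the concentration giving 50% inhibition.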
# [2] = tested on: Pseudomonas aeruginosa; experiment: Antibacterial activity against Pseudomonas aeruginosa assessed as growth inhibition at 50 ug/ml after 24 hrs by microplate reader analysis; type: functional; details: read-out: GI
# [3] = tested on: Pseudomonas aeruginosa; experiment: Antibiofilm activity against Pseudomonas aeruginosa after 24 hrs by microplate reader analysis; type: functional, organism-based; in short: as §1
# [4] = tested on: Pseudomonas aeruginosa; experiment: Antibiofilm activity against Pseudomonas aeruginosa at 50 ug/ml after 24 hrs by microplate reader analysis; type: functional
# [5] = tested on: Pseudomonas aeruginosa; experiment: Reduction of extracellular DNA in Pseudomonas aeruginosa biofilm after 48 hrs by UV-spectrophotometry; type: functional, organism-based
# In short: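 eDNA measured as the change in absorbance of biofilm lysate at 260 nm versus untreated controls; mean ± standard deviation.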
# [6] = tested on: Pseudomonas aeruginosa; experiment: Inhibition of MDH in Pseudomonas aeruginosa biofilm after 48 hrs by UV-spectrophotometry
# In short: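 MDH in biofilm read as the change in absorbance of the reaction mixture at 340 nm, relative to untreated controls; mean ± standard deviation.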
Compound,IC50 [1],inhibition of growth at 50 µg/mL [2],IC50 [3],inhibition at 50 µg/mL [4],Activity [5],inhibition [6]
CCOC(=O)C1=C(Nc2ccc(OCC)cc2)C(=O)N(c2ccc(OCC)cc2)C1C(=O)OCC (stereo not drawn),46.6 µg/mL,63.1%,48.4 µg/mL,53.8%,Dose-dependent effect,Dose-dependent effect
CCOC(=O)C1=C(Nc2cccc(Cl)c2)C(=O)N(c2cccc(Cl)c2)C1C(=O)OCC (stereo not drawn),27.8 µg/mL,83%,28.8 µg/mL,70.2%,Dose-dependent effect,Dose-dependent effect
CCOC(=O)C1=C(Nc2ccc(OC)cc2)C(=O)N(c2ccc(OC)cc2)C1C(=O)OCC (stereo not drawn),34.2 µg/mL,80.8%,40.2 µg/mL,61.4%,Dose-dependent effect,Dose-dependent effect
CCOC(=O)C1=C(Nc2cccc(C)c2)C(=O)N(c2cccc(C)c2)C1C(=O)OCC (stereo not drawn),48.4 µg/mL,55.5%,,29.3%,,
CCOC(=O)C1=C(Nc2cc(C)cc(C)c2)C(=O)N(c2cc(C)cc(C)c2)C1C(=O)OCC (stereo not drawn),,32.5%,,28.9%,,
CC[C@H]1OC(=O)[C@H](C)[C@@H](O[C@H]2C[C@@](C)(OC)[C@@H](O)[C@H](C)O2)[C@H](C)[C@@H](O[C@@H]2O[C@H](C)C[C@H](N(C)C)[C@H]2O)[C@](C)(O)C[C@@H](C)C(=O)[C@H](C)[C@@H](O)[C@]1(C)O [ERYTHROMYCIN],33.2 µg/mL,67.6%,,45.7%,Dose-dependent effect,Dose-dependent effect
CCOC(=O)C1=C(Nc2cccc(C(=O)OCC)c2)C(=O)N(c2cccc(C(=O)OCC)c2)C1C(=O)OCC (stereo not drawn),,15.4%,,42%,,
CCOC(=O)C1=C(Nc2ccc(Cl)cc2)C(=O)N(c2ccc(Cl)cc2)C1C(=O)OCC (stereo not drawn),41.6 µg/mL,68.6%,,20.7%,,
CCOC(=O)C1=C(Nc2ccc(C(=O)OCC)cc2)C(=O)N(c2ccc(C(=O)OCC)cc2)C1C(=O)OCC (stereo not drawn),,44.7%,,37.8%,,
CCOC(=O)C1=C(Nc2ccc(Br)cc2)C(=O)N(c2ccc(Br)cc2)C1C(=O)OCC (stereo not drawn),38.4 µg/mL,76.8%,39 µg/mL,65.4%,Dose-dependent effect,Dose-dependent effect
CCOC(=O)C1=C(NC2CC2)C(=O)N(C2CC2)C1C(=O)OCC (stereo not drawn),,26.6%,,11.8%,,
CCOC(=O)C1=C(Nc2cccc(F)c2)C(=O)N(c2cccc(F)c2)C1C(=O)OCC (stereo not drawn),,20.3%,,27.5%,,
CCOC(=O)C1=C(Nc2ccccc2)C(=O)N(c2ccccc2)C1C(=O)OCC (stereo not drawn),50 µg/mL,50.4%,,35.5%,,
CCOC(=O)C1=C(NC2CCC2)C(=O)N(C2CCC2)C1C(=O)OCC (stereo not drawn),,40.9%,,41.3%,,
CCOC(=O)C1=C(Nc2ccc(C)cc2)C(=O)N(c2ccc(C)cc2)C1C(=O)OCC (stereo not drawn),,34%,,13.6%,,
CCOC(=O)C1=C(Nc2ccc(CC)cc2)C(=O)N(c2ccc(CC)cc2)C1C(=O)OCC (stereo not drawn),42.2 µg/mL,65.8%,47.4 µg/mL,53.2%,Dose-dependent effect,Dose-dependent effect

# — ChEMBL document CHEMBL3351850, “Synthesis and anti-biofilm activities of dihydro-pyrrol-2-one derivatives on Pseudomonas aeruginosa” (Bioorg Med Chem Lett, 2015)
